# Only some compounds are listed: those with a hit (about 7.4% of all), similar ones and a draw of the others.
# S1P3 ag = human S1P3 receptor agonists, primary screen, cell-based, primary and confirmation, NFAT-BLA reporter | actives 0.1% (n = 60,000) | activation, % at 4.5 µM | S1P3 NFAT-BLA reporter cells, agonism, FRET ratio; relative to 1 µM S1P, basal subtracted | Sphingosine 1-phosphate receptor 3 (Homo sapiens), Q99500;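 active = activation above the screen-wide mean plus 3 SD, cut at about 4.5% in these data, passing the limit was not always enough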
#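 Measure – % activation relative to 1 µM S1P (100%), per plate · System – stable CHO line with human S1P3, Gα16, NFAT-BLA reporter · Timing – cells plated overnight, compound 4 h 37 °C, substrate 2 h RT · Technique – fluorescent BLA substrate, ex 405 nm, em 460/535 nm ratio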
# M1 ag = M1 muscarinic receptor agonists, primary screen, CHO-M1 cells, Fluo-4 calcium, agonist mode | Fluo-4 calcium fluorescence; hits give high values | B-score at 10 µM | actives 3% (n = 64,000);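 active = fluorescence rise, raw or as B-score row- and column-corrected plate score, outside the 99.7% band of its plate's samples, either direction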
# JNK3 inh = JNK3 kinase activity inhibitors, primary screen, biochemical, human, purified enzyme; inhibition, % at 8 µM; Mitogen-activated protein kinase 10 (Homo sapiens), P53779; AID 746, 2007; HTS; actives 0.61% (n = 60,000); in the data active = inhibition above about 17%;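 also: 0% = DMSO and 100% = reference inhibitor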
# S1P1 ag-PAM = S1P1 agonists and agonism potentiators, primary screen, cell-based, primary and confirmation screens, CRE-bla reporter. Sphingosine 1-phosphate receptor 1 (Homo sapiens), P21453. S1P1 CRE-bla cells, forskolin, beta-lactamase FRET, potentiator mode; S1P1 agonist co-added at EC20, 2 nM; 100% = saturating reference agonist, 0% = basal. activation, % at 9.5 µM. actives 0.57% (n = 56,000). AID 449, 2006;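 active = activation above a cutoff set at the mean activation of all tested compounds plus 3 SD, cut at about 54% in these data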;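 also: forskolin at 4 µM as EC80 and the EC20 agonist is SEW2871; 100% = SEW2871 at its EC100 plus forskolin at EC80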
# M1 antagonist = antagonists of rat M1 muscarinic receptor; Muscarinic acetylcholine receptor M1 (Rattus norvegicus), P08482; CHO-M1 cells, Fluo-4 calcium, ACh EC80 antagonist mode; hits give low values; B-score at 10 µM; actives 3.4% (n = 64,000);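 active = calcium fluorescence response, raw or row-and-column corrected B-score, differing from the plate sample mean either way at a set confidence level, mostly lower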
# Jurkat tox 60K = cytotoxicity toward Jurkat T cells, primary screen, cytotoxicity control, cell-based, Jurkat E6.1, 60K MLSMR library. Jurkat E6.1 viability, ATP luminescence, 48 h. inhibition, % at 4 µM. actives 1.2% (n = 56,000);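 active = inhibition above the mean inhibition of all tested compounds plus 3 SD, cut at about 28% in these data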
# M1 ag confirm = rat M1 muscarinic receptor agonists, confirmation, CHO-M1 cells, Fluo-4 calcium, duplicate retest. shares compounds with M1 ag. Fluo-4 calcium fluorescence, agonist mode; actives lie on both sides. fluorescence change (max-min) at 10 µM. actives 19% (n = 1,700). AID 1488, 2009;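 active = fluorescence change differs from the solvent-only DMSO control mean at a set confidence level in both duplicate runs; inconclusive = differs from solvent-only control mean in just one of two runs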;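 also: an EC20 dose of acetylcholine follows compound addition during the same imaging run; raw fluorescence intensity difference in instrument units with no normalization to controls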
# M4 agonist ctr = agonist activity at rat M4 receptor, confirmation, counter-screen for M1 allosteric modulator project, cell-based, agonist mode. shares compounds with M1 ag. fluorescence change (max-min) at 10 µM. AID 1741, 2009. actives 9% (n = 1,700). CHO M4/Gqi5 cells, Fluo-4 calcium fluorescence; actives lie on both sides;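 active = fluorescence change differing from the plate's solvent-only control wells at 99.7% confidence in both duplicates, whether higher or lower; inconclusive = differs from solvent controls in only one of two duplicates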
# Target sequence (P08485 whole entry, looked up): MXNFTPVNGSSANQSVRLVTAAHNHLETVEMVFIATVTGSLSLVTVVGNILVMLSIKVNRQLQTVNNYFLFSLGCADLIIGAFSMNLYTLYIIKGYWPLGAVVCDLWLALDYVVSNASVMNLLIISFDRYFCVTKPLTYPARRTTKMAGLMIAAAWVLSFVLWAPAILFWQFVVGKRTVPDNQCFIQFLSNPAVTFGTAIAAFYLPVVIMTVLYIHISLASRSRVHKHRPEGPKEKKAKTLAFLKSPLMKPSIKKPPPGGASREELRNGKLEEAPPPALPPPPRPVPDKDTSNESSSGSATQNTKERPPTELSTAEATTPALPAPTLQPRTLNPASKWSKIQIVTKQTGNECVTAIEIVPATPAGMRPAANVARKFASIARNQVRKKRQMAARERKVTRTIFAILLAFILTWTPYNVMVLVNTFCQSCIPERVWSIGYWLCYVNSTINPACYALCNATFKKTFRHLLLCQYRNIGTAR
# Starred values were filed as active, the others as inactive; ? = inconclusive; . = not tested or not shown.
SMILES,S1P3 ag,M1 ag,JNK3 inh,S1P1 ag-PAM,M1 antagonist,Jurkat tox 60K,M1 ag confirm,M4 agonist ctr
Nc1nonc1C(=O)NCCNC(=O)c1cccs1,-0.6,-0.0279,0.1,-17.9,-0.0659,5.2,.,.
CCOC(=O)c1cccc(NC(=O)CSc2nc3cccnc3n2C)c1,-0.9,3.3*,0.9,-6.0,-1.12,27.1,0.888,-25.7
CSc1cccc(NC(=O)c2ccco2)c1,-1.7,0.754,4.4,-12.0,-0.0458,-3.2,.,.
COc1ccc(NC(=O)N(Cc2cc3cc(OC)ccc3[nH]c2=O)CC2CCCO2)cc1 (stereo not drawn),0.2,3.97*,3.9,-7.4,-0.443,6.0,?,-73.9*
Clc1ccc(Cn2ncc3c(N4CCCCC4)ncnc32)cc1,-1.0,0.68,-2.9,-2.7,-0.189,0.4,.,.
Cc1cc(C(=O)N2CCN(c3ncccn3)CC2)c(C)o1,-0.1,-0.711,-11.8,-7.3,0.77,-8.2,.,.
CCOc1ccc(-c2nc(CSc3nncs3)cs2)cc1OC,.,0.18,.,.,0.673,.,.,.
CCN(CC)CCN1C(=O)C(=O)/C(=C(/O)c2ccncc2)C1c1ccccc1F (stereo not drawn),-0.2,35*,-3.6,-10.6,0.0468,1.9,-11.4,?
O=S(=O)(Nc1nc2ccccc2nc1N1CCN(c2ccccn2)CC1)c1ccc(Cl)cc1,-0.7,9.24*,-3.9,.,-0.322,13.3,46.4,?
O=C(CN1CCC(n2nnc3cc(C(F)(F)F)ccc32)CC1)N1CCc2ccccc21,-1.0,0.0502,-8.3,5.5,0.21,1.1,.,.
CCOC(=O)N1CCN(C(=O)CCNS(=O)(=O)c2cc(Br)cnc2N)CC1,0.6,1.08,2.5,-43.9,-0.786,-4.8,.,.
CCOC(=O)C1C(=O)N(C(=O)c2cncc(Br)c2)CC1c1ccccc1 (stereo not drawn),-0.1,0.517,-0.3,-4.9,0.0426,4.6,.,.
c1ccc2[nH]c(-c3ccnc4ccccc34)nc2c1,-0.8,2.4*,3.2,-29.8,-0.987,-1.5,-11.2,-34.1
O=C(Nc1ncnc2c1ncn2C1OC(COC(=O)c2ccccc2)C(F)C1O)c1ccccc1 (stereo not drawn),-0.8,2.57*,4.2,10.8,-1.15,3.8,-10.5,-12.4
COc1cc2c(C#N)c(N3CCN(c4ccccc4OC)CC3)nc(N)c2c(N)n1,.,3.44*,.,.,-0.105,.,-26.7*,-44.6
O=C(CSCc1c(F)cccc1Cl)NCc1ccco1,-0.1,1.49*,-6.5,.,-0.424,-5.6,-16.5,-23.1
COc1ccc(NC(=O)c2ccco2)cc1NC(=O)c1ccc(C)cc1,-1.0,0.228,3.9,15.9,-0.289,-3.5,.,.
O=C(NCCN1CCN(c2ccccc2F)CC1)c1cccn2c(=O)c3ccccc3nc12,-0.8,6.71*,1.8,0.6,-1.15,4.5,28.9,12.2
Cc1sc2nc(C(C)C)nc(SCC(=O)NCc3ccco3)c2c1C,-1.9,0.0282,-1.1,6.0,-0.844,7.7,.,.
CC1(C)CC(=O)C(CCC(=O)c2ccccc2)C(C)(C)N1 (stereo not drawn),-0.5,-0.638,0.6,-10.6,-0.0228,3.5,.,.
O=C(c1ccccc1C(=O)N1CCN(c2ccccc2)CC1)N1CCN(c2ccccc2)CC1,-1.8,3.74*,4.3,.,0.256,3.9,5.41,-40.9

# Screening data from PubChem.
